Here are results for 1 molecule from ChEMBL document CHEMBL4346658, “sp2-Iminosugar glycolipids as inhibitors of lipopolysaccharide-mediated human dendritic cell activation in vitro and of acute inflammation in mice in vivo” (Eur J Med Chem, 2019).

Experiment [1] has as its system Dendritic cell. The experiment is described as follows: Antiinflammatory activity in human dendritic cells assessed as reduction in LPS-induced CD83 expression on cell surface at 100 uM pretreated with LPS upto 6 hrs followed by compound addition measured after 24 hrs by FACS analysis. It counts as functional, cell-based.
The subject of experiment [2] is Dendritic cell. The experiment is described as follows: Antiinflammatory activity in human dendritic cells assessed as reduction in LPS-induced TNFalpha production at 100 uM pretreated with LPS up to 6 hrs followed by compound addition measured after 24 hrs by ELISA. The class given is functional, cell-based. An outline of the steps:
(§1)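 Monocyte-derived DCs (10^5 per 200 µL) were stimulated with ultrapure E. coli K12 LPS (100 ng mL⁻¹). Compound was added 0.5, 2, 4 or 6 h after LPS. TNF-α in the supernatant was measured by ELISA 24 h after stimulation, as mean ± SD of more than 3 independent assays.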

Experiment [3] has as its system Dendritic cell. The experiment is described as follows: Antiinflammatory activity in human dendritic cells assessed as reduction in LPS-induced CD86 expression on cell surface at 100 uM pretreated with LPS upto 6 hrs followed by compound addition measured after 24 hrs by FACS analysis. It counts as functional, cell-based. On the technique in general: A flow cytometer gives signals particle by particle.

For experiment [4], the system named is Dendritic cell. The experiment is described as follows: Antiinflammatory activity in human dendritic cells assessed as reduction in LPS-induced TNFalpha production at 100 uM cotreated with LPS measured after 24 hrs by ELISA. The class given is functional, cell-based. An outline of the steps: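 DCs came from human blood monocytes (Ficoll/Percoll) cultured 5 days with GM-CSF 50 ng ml⁻¹ and IL-4 10 ng ml⁻¹, in RPMI/10% FCS at 37 °C and 5% CO₂. Cells (10^5 per 200 µL) got E. coli K12 LPS (100 ng mL⁻¹) plus compound at the same time. After 24 h, supernatant TNF-α was measured by ELISA, with at least 3 donors and mean ± SEM.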
(In general: ELISA stands for enzyme-linked immunosorbent assay.)

Experiment [5] concerns Dendritic cell. The experiment can be described thus: Antiinflammatory activity in human dendritic cells assessed as reduction in CD14 receptor cell surface expression at 100 uM incubated for 30 mins by flow cytometric analysis. It counts as functional, cell-based. An outline of the steps:
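Monocyte-derived DCs (10^5 in 200 µL complete medium) were exposed for 30 min at 37 °C without LPS. They were then washed, held on ice, stained with anti-CD14-PE, and surface CD14 was read by flow cytometry.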

The subject of experiment [6] is Dendritic cell. The experiment can be described thus: Antiinflammatory activity in human dendritic cells assessed as reduction in LPS-induced TNFalpha production at 100 uM pretreated with LPS for 30 mins followed by compound addition measured after 24 hrs by ELISA. The class given is functional, cell-based. The procedure, abridged:
as §1

The test system of experiment [7] is Dendritic cell. The experiment can be described thus: Antiinflammatory activity in human dendritic cells assessed as CD14-TLR-4 co-localization at 100 uM incubated for 30 mins by DAPI staining based confocal microscopy. It counts as functional. The procedure, abridged:
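Monocyte-derived DCs (10^5 per chamber) on poly-L-lysine-coated chamber slides were treated for 30 min, then washed, fixed and permeabilized. They were stained with goat anti-TLR-4 (5 µg mL⁻¹) plus AF488 anti-goat, and anti-CD14-APC, with DAPI nuclei. Confocal imaging gave the Pearson CD14/TLR-4 colocalization coefficient per field of 15–20 cells, from two independent assays.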

The source made the active and inactive calls. The rule behind the calls is not given here.

Consider `CCCCCCCCCCCCC#CC#CCCCCCCCCC(=O)NC(COCCC(=O)NCCOCCOCCOCCO[C@H]1O[C@H](CO)[C@@H](O)[C@H](O)[C@@H]1O)(COCCC(=O)NCCOCCOCCOCCO[C@H]1O[C@H](CO)[C@@H](O)[C@H](O)[C@@H]1O)COCCC(=O)NCCOCCOCCOCCO[C@H]1O[C@H](CO)[C@@H](O)[C@H](O)[C@@H]1O`, for which the inhibition result in experiment [1], in experiment [2] and in experiment [3] was “inactive” each time. The inhibition entry in experiment [4], in experiment [5] and in experiment [6] was “Active” throughout. In addition, the outcome in experiment [7] was Active.
